Measured values: PMC7775634 (Cell reports, 2020)
Ends that are not written are not given here. * marks the point of attachment. Biotin = O=C1N[C@H]2[C@H](CS[C@H]2CCCCC(=O)*)N1; Rhodamine = not defined here

What was measured:
[1] = tested on: Cdc15 phosphostate in cells; settings: FK506-treated cells; ref Martín-García et al., 2018; cited from earlier work
Imp2 F-BAR domain = experiment: In vitro binding assay; parameters: species or system S. pombe; settings: biotin-labeled peptide; streptavidin pull down; SDS-PAGE, Coomassie
Outline: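 Biotinylated test peptide (0.10 μM) and purified F-BAR domain (0.05 μM) were mixed with streptavidin resin. Incubation was 1 h at 4°C in 50 mM Tris pH 7.4, 250 mM NaCl, 0.1% NP-40. Resin was washed thoroughly. Bound protein was resolved by SDS-PAGE and stained with Coomassie blue.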

[2] = biological target: T1, Cdc15 F-BAR domain (E30K E152K) (Schizosaccharomyces pombe, UniProt Q09822, E152K/E30K); experiment: Isothermal titration calorimetry; assay type: binding, S. pombe
T1 sequence (Q09822 19-312 E30K/E152K): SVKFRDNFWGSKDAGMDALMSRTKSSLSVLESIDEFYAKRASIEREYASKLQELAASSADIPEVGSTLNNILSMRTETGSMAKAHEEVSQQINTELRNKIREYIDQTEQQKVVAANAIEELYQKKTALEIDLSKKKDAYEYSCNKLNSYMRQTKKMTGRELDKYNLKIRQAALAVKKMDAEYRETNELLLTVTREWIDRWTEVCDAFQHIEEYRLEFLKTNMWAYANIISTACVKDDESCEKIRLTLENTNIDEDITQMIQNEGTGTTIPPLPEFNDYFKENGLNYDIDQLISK

Cdc15 F-BAR domain = experiment: Binding between purified Cdc15 F-BAR domain and recombinant CN; parameters: species or system S. pombe
[3] = phosphorylated; ref Bhattacharjee et al., 2020; cited from earlier work
[4] = biological target: T2, GFP-Cdc15 F-BAR domain (residues 19-312) (S. pombe, UniProt Q09822 19-312); experiment: recruitment to giant unilamellar vesicles, fluorescence microscopy
T2 sequence (looked up): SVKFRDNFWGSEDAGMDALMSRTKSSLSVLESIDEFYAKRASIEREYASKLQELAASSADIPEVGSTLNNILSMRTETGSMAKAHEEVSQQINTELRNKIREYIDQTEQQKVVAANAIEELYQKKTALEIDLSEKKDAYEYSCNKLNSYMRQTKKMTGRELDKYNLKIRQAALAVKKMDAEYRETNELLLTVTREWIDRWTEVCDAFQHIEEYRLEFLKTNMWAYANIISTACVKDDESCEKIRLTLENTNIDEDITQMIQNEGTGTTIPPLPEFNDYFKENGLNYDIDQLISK

In the case of `C=CC[C@@H]1/C=C(\C)C[C@H](C)C[C@H](OC)[C@H]2O[C@@](O)(C(=O)C(=O)N3CCCC[C@H]3C(=O)O[C@H](/C(C)=C/[C@@H]3CC[C@@H](O)[C@H](OC)C3)[C@H](C)[C@@H](O)CC1=O)[C@H](C)C[C@@H]2OC` [FK506], the Cdc15 phosphostate [1] is listed as “Cdc15 phosphostate changes”.

In the case of “Cdc12 peptide (residues 20–40): Cdc12 (residues 20–40) peptide synthesized with an N-terminal biotin modification, used for binding assays (Biotin-TPTPSARRTIGPRAPKSKTTY)”, the “interaction with Imp2 F-BAR domain” value (Imp2 F-BAR domain) is reported as “did not interact”.

Molecule TPTPSARRTIGPRAPKSKTTY [Cdc12 peptide] has a Kd [2] of 5 µM.

For “recombinant CN: Calcineurin produced by co-expressing Ppb1 as a 6xHis fusion (catalytic subunit), Cnb1 (regulatory subunit), and Cam1 (calmodulin)”, the “binding to purified Cdc15 F-BAR domain” value (Cdc15 F-BAR domain) was “did not detect binding”.

B1: Cdc15 (E30K E152K): Full-length FLAG-Cdc15 (E30K E152K) co-expressed with kinase Pom1 (protein, UniProt Q09822 1-927, looked up, variant E30K E152K)
chain: MEVNGVSQSEAAPYVTKSSVKFRDNFWGSKDAGMDALMSRTKSSLSVLESIDEFYAKRASIEREYASKLQELAASSADIPEVGSTLNNILSMRTETGSMAKAHEEVSQQINTELRNKIREYIDQTEQQKVVAANAIEELYQKKTALEIDLSKKKDAYEYSCNKLNSYMRQTKKMTGRELDKYNLKIRQAALAVKKMDAEYRETNELLLTVTREWIDRWTEVCDAFQHIEEYRLEFLKTNMWAYANIISTACVKDDESCEKIRLTLENTNIDEDITQMIQNEGTGTTIPPLPEFNDYFKENGLNYDIDQLISKAPSYPYSSSRPSASASLASSPTRSAFRPKTSETVSSEVVSSPPTSPLHSPVKPVSNEQVEQVTEVELSIPVPSIQEAESQKPVLTGSSMRRPSVTSPTFEVAARPLTSMDVRSSHNAETEVQAIPAATDISPEVKEGKNSENAITKDNDDIILSSQLQPTATGSRSSRLSFSRHGHGSQTSLGSIKRKSIMERMGRPTSPFMGSSFSNMGSRSTSPTKEGFASNQHATGASVQSDELEDIDPRANVVLNVGPNMLSVGEAPVESTSKEEDKDVPDPIANAMAELSSSMRRRQSTSVDDEAPVSLSKTSSSTRLNGLGYHSRNTSIASDIDGVPKKSTLGAPPAAHTSAQMQRMSNSFASQTKQVFGEQRTENSARESLRHSRSNMSRSPSPMLSRRSSTLRPSFERSASSLSVRQSDVVSPAPSTRARGQSVSGQQRPSSSMSLYGEYNKSQPQLSMQRSVSPNPLGPNRRSSSVLQSQKSTSSNTSNRNNGGYSGSRPSSEMGHRYGSMSGRSMRQVSQRSTSRARSPEPTNRNSVQSKNVDPRATFTAEGEPILGYVIALYDYQAQIPEEISFQKGDTLMVLRTQEDGWWDGEIINVPNSKRGLFPSNFVQTV
modifications: full-length FLAG tag
In the case of B1, the membrane binding [3] is listed as “did not bind membrane”.

Rhodamine-TPTPSARRTIGPRAPKSKTTY (reading uncertain) [Rhodamine-Cdc12(aa20-40) peptide]: binds [4].
